Molecules are shown by their SMILES. Bounds are passed on as bounds.

The record followed here is ChEMBL document CHEMBL4177600, “Identification of novel PI3K inhibitors through a scaffold hopping strategy” (Bioorg Med Chem Lett, 2017).

The nature of data set [1]: Inhibition of PI3K in serum-stimulated human U2OS cells assessed as decrease in AKT1 phosphorylation at S473 by C-ELISA. It counts as cell-based. The method in brief: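 U2OS osteosarcoma cells grown in 0.1% FBS, then serum-stimulated; endogenous phospho-Akt1 (Ser473) quantified by cell ELISA with chemiluminescent substrate. EC50 from sigmoid dose-response fit; two independent experiments in duplicate.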

Data set [2] has as its system Serine/threonine-protein kinase B-raf (Homo sapiens), P15056 [V600E]. As to the kind of experiment: Inhibition of recombinant human N-terminal GST/HIS6-tagged BRAF V600E mutant (Q417 to H766 residues) expressed in Sf9 insect cells at 1 uM using MEK1-KM as substrate by fliter binding assay relative to control. The method in brief: (§1)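 Kinase panel of 24 enzymes, each tested at 1 µM; percent inhibition reported as the average of two independent data points.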

Data set [3] deals with Serine/threonine-protein kinase Chk2 (Homo sapiens) (UniProt O96017). As to the kind of experiment: Inhibition of CHK2 (unknown origin) at 1 uM relative to control. The method in brief: as §1
The target in data set [4] is Epidermal growth factor receptor (Homo sapiens) (UniProt P00533). The experiment in a line: Inhibition of recombinant human N-terminal GST/His6-tagged EGFR (H672 to A1210 residues) expressed in Sf9 insect cells at 1 uM using TRK-C-derived peptide as substrate by filter binding method relative to control. The gist of the method:
as §1

For data set [5], the target named is T1, Inhibitor of nuclear factor kappa-B kinase subunit beta (Homo sapiens) (UniProt O14920).
T1 sequence (whole entry): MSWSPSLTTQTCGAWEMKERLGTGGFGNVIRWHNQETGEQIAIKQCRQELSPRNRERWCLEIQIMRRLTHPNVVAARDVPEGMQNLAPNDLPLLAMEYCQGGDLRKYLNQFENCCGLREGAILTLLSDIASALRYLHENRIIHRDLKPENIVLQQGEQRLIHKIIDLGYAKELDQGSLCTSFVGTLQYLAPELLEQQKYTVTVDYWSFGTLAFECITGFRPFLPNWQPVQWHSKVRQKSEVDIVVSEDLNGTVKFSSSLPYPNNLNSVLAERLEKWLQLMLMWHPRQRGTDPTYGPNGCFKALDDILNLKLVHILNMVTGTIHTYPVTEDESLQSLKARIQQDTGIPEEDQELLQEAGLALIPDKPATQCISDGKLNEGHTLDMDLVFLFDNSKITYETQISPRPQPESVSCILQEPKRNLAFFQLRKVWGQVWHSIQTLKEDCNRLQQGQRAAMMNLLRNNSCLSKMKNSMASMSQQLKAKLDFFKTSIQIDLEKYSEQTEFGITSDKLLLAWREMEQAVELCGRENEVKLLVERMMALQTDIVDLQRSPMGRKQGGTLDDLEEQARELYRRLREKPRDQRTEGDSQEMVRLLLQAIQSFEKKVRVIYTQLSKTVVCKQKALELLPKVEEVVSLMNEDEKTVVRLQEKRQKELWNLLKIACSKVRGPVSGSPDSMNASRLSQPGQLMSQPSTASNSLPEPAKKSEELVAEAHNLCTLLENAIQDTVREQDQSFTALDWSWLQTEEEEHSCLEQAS
The experiment in a line: Inhibition of recombinant human N-terminal GST/His6-tagged IKKbeta (M1 to S756 residues) expressed in baculovirus infected Sf9 cells at 1 uM using IKBa derived peptide as substrate by filter binding method relative to control. The gist of the method:
as §1

Data set [6] deals with Tyrosine-protein kinase JAK2 (Homo sapiens) (UniProt O60674). As to the kind of experiment: Inhibition of recombinant human N-terminal GST/His6-tagged JAK2 (P717 to G1132 residues) expressed in Sf9 insect cells at 1 uM using TRK-C-derived peptide as substrate by filter binding method relative to control. The method in brief:
as §1

Data set [7] addresses Dual specificity mitogen-activated protein kinase kinase 1 (Homo sapiens) (UniProt Q02750). As to the kind of experiment: Inhibition of wild-type human MEK1 (M1 to V393 residues) expressed in Sf9 insect cells at 1 uM using ERK2-K54R as substrate by filter binding method relative to control. The method in brief: (§2)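 Single-point screen at 1 µM in a 24-kinase panel run externally; each value is the average of two independent data points. The detailed assay conditions are given only on the provider's site.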

Data set [8] concerns the target Hepatocyte growth factor receptor (Homo sapiens) (UniProt P08581). The experiment in a line: Inhibition of recombinant human N-terminal GST/His6-tagged MET (K956 to S1390 residues) expressed in Sf9 insect cells at 1 uM using TRK-C-derived peptide as substrate by filter binding method relative to control. The method in brief: as §2
Data set [9] concerns the target Ribosomal protein S6 kinase alpha-1 (Homo sapiens) (UniProt Q15418). As to the kind of experiment: Inhibition of RPS6KA1 (unknown origin) at 1 uM relative to control. The gist of the method:
as §1

Data set [10] deals with Proto-oncogene tyrosine-protein kinase Src (Homo sapiens) (UniProt P12931). As to the kind of experiment: Inhibition of human SRC at 1 uM using poly(Glu,Tyr)4:1 as substrate by filter binding method relative to control. The gist of the method: as §1
Data set [11] deals with RAC-beta serine/threonine-protein kinase (Homo sapiens) (UniProt P31751). The experiment in a line: Inhibition of human AKT2 at 1 uM by filter binding assay relative to control. The method in brief: as §1
Data set [12] has as its target T2, CYP1A2 (Homo sapiens, UniProt P05177).
T2 sequence (P05177 whole entry): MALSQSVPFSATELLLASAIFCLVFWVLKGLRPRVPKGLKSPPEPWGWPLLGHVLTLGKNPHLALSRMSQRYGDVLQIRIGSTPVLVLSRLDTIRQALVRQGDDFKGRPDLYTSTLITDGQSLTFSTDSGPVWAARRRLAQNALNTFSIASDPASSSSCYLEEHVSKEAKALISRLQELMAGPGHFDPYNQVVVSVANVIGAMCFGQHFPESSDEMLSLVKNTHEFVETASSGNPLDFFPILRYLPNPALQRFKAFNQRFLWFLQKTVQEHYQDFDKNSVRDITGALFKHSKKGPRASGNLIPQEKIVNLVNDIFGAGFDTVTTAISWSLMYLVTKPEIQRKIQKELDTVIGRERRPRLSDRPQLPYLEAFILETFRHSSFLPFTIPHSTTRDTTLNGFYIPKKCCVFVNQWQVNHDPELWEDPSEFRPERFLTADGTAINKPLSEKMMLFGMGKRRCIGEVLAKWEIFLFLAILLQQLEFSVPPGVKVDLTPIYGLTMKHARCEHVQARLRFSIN
As to the kind of experiment: Inhibition of CYP1A2 (unknown origin) at 10 uM relative to control. It is filed as ADME. The gist of the method: (§3)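 CYP1A2, 2C9, 2C19, 2D6 and 3A4 inhibition measured at 10 µM test compound in duplicate; percent inhibition reported.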

In data set [13] the target is CYP2C9 (Homo sapiens, UniProt P11712). As to the kind of experiment: Inhibition of CYP2C9 (unknown origin) at 10 uM relative to control. It is filed as ADME. The method in brief:
as §3

In data set [14] the target is CYP2C19 (Homo sapiens, UniProt P33261). As to the kind of experiment: Inhibition of CYP2C19 (unknown origin) at 10 uM relative to control. It is filed as ADME. The method in brief: as §3
Sequence of CYP2C19 (P33261 whole entry, canonical isoform): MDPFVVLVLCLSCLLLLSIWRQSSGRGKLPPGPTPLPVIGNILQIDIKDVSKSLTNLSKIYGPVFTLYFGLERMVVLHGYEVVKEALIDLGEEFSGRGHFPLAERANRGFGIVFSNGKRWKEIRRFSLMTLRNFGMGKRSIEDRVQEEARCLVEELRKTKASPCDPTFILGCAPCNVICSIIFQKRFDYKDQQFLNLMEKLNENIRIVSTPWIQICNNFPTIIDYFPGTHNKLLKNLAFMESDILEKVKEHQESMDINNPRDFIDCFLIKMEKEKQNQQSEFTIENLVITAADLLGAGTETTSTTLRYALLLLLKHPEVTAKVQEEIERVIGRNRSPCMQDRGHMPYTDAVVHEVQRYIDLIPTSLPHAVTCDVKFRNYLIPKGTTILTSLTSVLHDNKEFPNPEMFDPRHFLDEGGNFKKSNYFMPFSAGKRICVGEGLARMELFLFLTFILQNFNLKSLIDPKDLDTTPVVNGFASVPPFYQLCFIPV
The target in data set [15] is Phosphatidylinositol 4,5-bisphosphate 3-kinase catalytic subunit gamma isoform (Homo sapiens, UniProt P48736). As to the kind of experiment: Inhibition of recombinant full-length human N-terminal His6-tagged p110gamma expressed in baculovirus infected Sf21 insect cells using PIP2 as substrate by HTRF assay. As to conditions: read-out: Ki(app). For orientation: TR-FRET usually uses a lanthanide donor and a delayed reading to cut background.
Sequence of Phosphatidylinositol 4,5-bisphosphate 3-kinase catalytic subunit gamma isoform (P48736 whole entry, canonical isoform): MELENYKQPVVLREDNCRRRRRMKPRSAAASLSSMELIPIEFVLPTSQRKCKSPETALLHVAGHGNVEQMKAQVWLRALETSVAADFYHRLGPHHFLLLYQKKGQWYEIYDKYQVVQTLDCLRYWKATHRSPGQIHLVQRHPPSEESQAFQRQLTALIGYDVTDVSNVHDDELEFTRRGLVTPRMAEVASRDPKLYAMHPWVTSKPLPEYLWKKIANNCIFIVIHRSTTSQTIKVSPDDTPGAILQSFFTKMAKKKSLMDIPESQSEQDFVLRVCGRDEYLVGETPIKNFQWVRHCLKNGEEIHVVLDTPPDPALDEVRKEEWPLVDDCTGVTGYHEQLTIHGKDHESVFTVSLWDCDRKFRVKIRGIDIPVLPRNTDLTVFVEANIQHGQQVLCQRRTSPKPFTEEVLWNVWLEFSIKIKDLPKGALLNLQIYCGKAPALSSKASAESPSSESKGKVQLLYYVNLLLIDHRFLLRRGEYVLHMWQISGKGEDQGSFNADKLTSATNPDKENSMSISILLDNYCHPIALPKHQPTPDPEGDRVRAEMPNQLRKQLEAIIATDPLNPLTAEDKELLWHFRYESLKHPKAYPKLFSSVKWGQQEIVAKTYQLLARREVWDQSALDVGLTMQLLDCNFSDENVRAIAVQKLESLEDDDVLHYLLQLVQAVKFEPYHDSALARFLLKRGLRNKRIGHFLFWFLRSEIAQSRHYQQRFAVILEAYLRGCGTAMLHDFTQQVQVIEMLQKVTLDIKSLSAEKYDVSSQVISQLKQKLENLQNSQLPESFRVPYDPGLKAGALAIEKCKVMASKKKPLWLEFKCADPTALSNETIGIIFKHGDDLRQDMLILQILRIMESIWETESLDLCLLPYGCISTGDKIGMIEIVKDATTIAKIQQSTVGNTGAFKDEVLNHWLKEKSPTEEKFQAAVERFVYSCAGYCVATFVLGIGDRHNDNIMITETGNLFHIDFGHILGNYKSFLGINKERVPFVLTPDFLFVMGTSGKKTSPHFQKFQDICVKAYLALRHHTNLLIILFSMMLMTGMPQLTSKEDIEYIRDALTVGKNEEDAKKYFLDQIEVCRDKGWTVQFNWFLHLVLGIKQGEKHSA

Sequence of Hepatocyte growth factor receptor (Homo sapiens) (P08581 whole entry, the tested form may be a part): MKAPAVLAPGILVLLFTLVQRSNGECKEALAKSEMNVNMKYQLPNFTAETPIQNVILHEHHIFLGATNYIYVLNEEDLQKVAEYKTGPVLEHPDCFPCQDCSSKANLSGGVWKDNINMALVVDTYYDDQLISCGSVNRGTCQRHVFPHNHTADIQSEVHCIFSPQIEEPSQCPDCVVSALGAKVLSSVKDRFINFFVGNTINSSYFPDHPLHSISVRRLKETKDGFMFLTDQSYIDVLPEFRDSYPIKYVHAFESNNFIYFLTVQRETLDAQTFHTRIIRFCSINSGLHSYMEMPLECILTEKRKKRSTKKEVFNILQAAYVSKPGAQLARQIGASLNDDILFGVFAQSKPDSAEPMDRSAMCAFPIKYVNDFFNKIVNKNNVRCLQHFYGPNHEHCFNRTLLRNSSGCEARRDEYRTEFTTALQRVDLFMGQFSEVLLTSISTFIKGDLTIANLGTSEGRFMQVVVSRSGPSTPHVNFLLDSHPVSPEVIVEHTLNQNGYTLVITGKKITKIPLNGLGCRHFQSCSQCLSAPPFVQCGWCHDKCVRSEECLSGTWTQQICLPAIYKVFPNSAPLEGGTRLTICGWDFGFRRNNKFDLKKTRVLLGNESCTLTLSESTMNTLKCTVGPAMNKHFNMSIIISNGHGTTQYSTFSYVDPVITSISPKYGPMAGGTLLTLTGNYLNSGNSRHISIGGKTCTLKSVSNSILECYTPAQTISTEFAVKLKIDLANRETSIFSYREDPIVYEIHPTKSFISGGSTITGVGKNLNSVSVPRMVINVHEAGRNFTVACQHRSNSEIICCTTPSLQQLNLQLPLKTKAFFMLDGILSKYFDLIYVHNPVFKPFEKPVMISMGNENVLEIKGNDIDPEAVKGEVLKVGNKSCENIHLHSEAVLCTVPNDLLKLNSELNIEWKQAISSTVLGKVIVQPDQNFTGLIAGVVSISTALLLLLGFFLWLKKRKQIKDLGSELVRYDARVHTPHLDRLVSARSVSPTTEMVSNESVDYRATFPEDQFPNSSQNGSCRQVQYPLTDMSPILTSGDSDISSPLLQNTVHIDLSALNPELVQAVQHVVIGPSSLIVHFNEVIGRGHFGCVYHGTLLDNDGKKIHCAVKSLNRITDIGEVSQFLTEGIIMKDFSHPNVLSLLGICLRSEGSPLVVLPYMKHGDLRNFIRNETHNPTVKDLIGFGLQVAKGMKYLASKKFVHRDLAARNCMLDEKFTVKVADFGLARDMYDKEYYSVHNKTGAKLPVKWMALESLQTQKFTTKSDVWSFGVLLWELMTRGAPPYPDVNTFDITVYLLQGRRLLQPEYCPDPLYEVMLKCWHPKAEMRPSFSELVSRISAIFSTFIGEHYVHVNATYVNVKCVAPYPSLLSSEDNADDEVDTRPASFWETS
Sequence of Ribosomal protein S6 kinase alpha-1 (Homo sapiens) (Q15418 whole entry): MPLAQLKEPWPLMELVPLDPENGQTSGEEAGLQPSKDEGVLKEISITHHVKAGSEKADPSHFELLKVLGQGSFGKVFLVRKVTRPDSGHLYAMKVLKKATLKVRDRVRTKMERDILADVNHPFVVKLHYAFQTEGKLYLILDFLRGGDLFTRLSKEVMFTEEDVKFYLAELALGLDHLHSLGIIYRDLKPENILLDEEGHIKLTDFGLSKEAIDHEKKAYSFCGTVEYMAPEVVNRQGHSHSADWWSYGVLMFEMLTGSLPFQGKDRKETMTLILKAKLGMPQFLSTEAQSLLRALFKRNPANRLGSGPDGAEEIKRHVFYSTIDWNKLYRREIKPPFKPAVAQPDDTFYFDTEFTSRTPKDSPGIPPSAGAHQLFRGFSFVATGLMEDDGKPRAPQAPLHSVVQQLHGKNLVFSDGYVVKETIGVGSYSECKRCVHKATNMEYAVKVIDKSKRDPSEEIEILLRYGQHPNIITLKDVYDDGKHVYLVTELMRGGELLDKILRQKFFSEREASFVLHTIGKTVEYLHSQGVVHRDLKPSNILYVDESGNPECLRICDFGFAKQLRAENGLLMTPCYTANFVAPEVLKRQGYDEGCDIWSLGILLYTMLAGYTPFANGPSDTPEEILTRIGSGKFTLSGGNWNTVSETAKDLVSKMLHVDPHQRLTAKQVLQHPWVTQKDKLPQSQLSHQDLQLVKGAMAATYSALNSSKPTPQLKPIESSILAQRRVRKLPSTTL
Sequence of Epidermal growth factor receptor (Homo sapiens) (P00533 whole entry, the tested form may be a part): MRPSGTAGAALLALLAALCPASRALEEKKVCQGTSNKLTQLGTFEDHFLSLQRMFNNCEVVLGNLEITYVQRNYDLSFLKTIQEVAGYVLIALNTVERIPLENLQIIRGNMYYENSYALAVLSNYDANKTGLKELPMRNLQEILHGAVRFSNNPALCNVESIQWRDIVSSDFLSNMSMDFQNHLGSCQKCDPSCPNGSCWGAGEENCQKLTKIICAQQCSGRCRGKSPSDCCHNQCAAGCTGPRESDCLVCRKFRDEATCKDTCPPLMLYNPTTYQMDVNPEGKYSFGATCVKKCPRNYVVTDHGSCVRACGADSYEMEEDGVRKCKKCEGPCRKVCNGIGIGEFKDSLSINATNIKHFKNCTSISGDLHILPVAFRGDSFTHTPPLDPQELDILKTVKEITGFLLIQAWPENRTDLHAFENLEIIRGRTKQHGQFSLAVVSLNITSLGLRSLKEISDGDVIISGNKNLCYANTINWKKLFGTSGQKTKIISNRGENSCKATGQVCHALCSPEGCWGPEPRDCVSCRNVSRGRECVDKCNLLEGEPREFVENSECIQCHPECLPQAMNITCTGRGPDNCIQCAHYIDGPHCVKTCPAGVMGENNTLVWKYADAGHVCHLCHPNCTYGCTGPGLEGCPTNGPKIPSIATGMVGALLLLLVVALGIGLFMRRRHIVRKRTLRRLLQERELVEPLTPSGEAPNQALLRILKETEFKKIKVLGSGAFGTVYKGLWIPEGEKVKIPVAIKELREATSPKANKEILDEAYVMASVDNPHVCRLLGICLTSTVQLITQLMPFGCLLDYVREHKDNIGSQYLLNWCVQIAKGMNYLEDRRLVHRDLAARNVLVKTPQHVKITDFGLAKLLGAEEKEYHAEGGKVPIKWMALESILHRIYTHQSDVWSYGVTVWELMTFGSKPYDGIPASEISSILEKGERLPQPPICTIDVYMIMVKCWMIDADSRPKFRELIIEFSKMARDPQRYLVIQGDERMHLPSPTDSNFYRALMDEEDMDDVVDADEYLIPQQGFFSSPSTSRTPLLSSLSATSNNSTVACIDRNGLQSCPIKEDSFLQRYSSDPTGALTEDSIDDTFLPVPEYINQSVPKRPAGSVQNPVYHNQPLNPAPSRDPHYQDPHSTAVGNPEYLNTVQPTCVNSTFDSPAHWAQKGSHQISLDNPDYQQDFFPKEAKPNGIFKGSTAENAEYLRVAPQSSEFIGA

By EC50 is commonly meant the midpoint of the concentration-response curve. As usually defined, the inhibition is the relative decrease from the control value, in per cent. Turning to `CS(=O)(=O)N1CCN(Cc2nc3c(N4CCOCC4)nc(-c4cnc(N)nc4)cn3n2)CC1`, the half-maximal effective concentration (EC50) in [1] amounted to 87.2 nM. Further, the inhibition in [2], in data set [3], in data set [4], in [5], in data set [6] and in [7] was less than 25% each time. Also, the inhibition in [8], in [9], in data set [10] and in data set [11] was less than 25% each time. The inhibition at 10 µM in data set [12], in data set [13] and in data set [14] was less than 25% throughout.

Take `CS(=O)(=O)N1CCN(Cc2nc3c(N4CCOCC4)nc(-c4cnc(N)nc4)c(Cl)n3n2)CC1`: the Ki in data set [15] turned out to be 42.4 nM. Further, the EC50 in data set [1] came to 68.6 nM. Besides, the inhibition in data set [2], in data set [3], in data set [4], in [5], in data set [6] and in data set [7] was less than 25% each time. The inhibition in [8], in data set [9], in [10] and in [11] was less than 25% each time. Moreover, the inhibition at 10 µM in [12], in [13] and in data set [14] was less than 25% in each case.

As for `CS(=O)(=O)N1CCN(Cc2cc3c(N4CCOCC4)nc(-c4cnc(N)nc4)cn3n2)CC1`, the Ki in data set [15] was 49.1 nM. Moreover, in data set [1], the half-maximal effective concentration (EC50) was 30.5 nM. Moreover, the inhibition in data set [2], in data set [3], in data set [4], in [5], in data set [6] and in [7] was less than 25% in each case. Moreover, the inhibition in data set [8], in data set [9], in data set [10] and in data set [11] was less than 25% in each case. The inhibition at 10 µM in data set [12], in data set [13] and in data set [14] was less than 25% in each case.

With `CS(=O)(=O)N1CCN(Cc2cn3nc(-c4cnc(N)nc4)nc(N4CCOCC4)c3n2)CC1`, the Ki in [15] was found to be 40.6 nM. The EC50 in data set [1] was 52.8 nM. The inhibition in data set [2], in [3], in [4], in data set [5], in data set [6] and in data set [7] was less than 25% throughout. For the same compound, the inhibition in [8], in [9], in [10] and in data set [11] was less than 25% in each case. Further, the inhibition at 10 µM in data set [12], in data set [13] and in data set [14] was less than 25% in each case.
